From ChEMBL document CHEMBL3739358 (J Med Chem, 2015)
Activity calls are given as the source filed them. No cut-off for these calls is given here.

Tests used:
HEK293 = experiment: Selectivity ratio of Ki for cloned rat dopamine D2L receptor to Ki for cloned rat dopamine D3 receptor expressed in HEK293 cells; assay type: cell-based
In short: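 Competition with [3H]spiroperidol binding at cloned rat D2L and D3 receptors expressed in HEK-293 cells, giving Ki values; the selectivity ratio is D2L Ki divided by D3 Ki. Means ± SEM of 3−6 experiments, each in triplicate.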

D(3) dopamine receptor [1] = target: D(3) dopamine receptor (Rattus norvegicus, UniProt P19020); experiment: Displacement of [3H]Spiroperidol from cloned rat dopamine D3 receptor expressed in HEK293 cells by liquid scintillation counting analysis; assay type: cell-based
D(3) dopamine receptor (Rattus norvegicus, UniProt P19020), sequence (P19020 whole entry): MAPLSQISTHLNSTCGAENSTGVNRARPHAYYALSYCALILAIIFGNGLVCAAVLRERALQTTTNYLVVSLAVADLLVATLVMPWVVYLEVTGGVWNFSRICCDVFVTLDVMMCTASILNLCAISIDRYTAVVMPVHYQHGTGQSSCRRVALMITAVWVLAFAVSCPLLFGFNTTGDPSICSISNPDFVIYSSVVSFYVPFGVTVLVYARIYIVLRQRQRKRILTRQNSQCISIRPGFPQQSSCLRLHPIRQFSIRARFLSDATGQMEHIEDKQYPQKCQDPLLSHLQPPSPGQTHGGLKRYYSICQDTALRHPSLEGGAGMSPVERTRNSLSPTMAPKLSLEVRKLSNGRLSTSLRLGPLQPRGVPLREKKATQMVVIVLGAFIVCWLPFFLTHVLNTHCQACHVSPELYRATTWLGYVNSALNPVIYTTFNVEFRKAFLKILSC

D(2) dopamine receptor = D(2) dopamine receptor (Rattus norvegicus, UniProt P61169); experiment: Displacement of [3H]Spiroperidol from cloned rat dopamine D2L receptor expressed in HEK293 cells by liquid scintillation counting analysis; assay type: cell-based
D(2) dopamine receptor, sequence (P61169 whole entry): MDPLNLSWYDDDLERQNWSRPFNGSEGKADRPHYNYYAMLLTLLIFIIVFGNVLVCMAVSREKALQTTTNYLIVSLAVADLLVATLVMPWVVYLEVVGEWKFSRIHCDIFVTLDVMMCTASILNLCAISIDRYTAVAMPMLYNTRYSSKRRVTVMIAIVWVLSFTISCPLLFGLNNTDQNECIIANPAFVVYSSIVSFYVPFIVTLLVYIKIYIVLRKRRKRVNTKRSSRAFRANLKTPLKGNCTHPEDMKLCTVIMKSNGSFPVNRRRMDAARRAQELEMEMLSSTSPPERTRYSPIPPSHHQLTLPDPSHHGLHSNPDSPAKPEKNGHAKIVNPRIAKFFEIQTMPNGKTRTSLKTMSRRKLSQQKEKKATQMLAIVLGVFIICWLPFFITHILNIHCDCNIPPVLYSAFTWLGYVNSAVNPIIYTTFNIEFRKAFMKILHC
In short: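 Competition with [3H]spiroperidol binding at cloned rat D2L and D3 receptors expressed in HEK-293 cells, giving Ki values; the selectivity ratio is D2L Ki divided by D3 Ki.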

D(3) dopamine receptor [2] = target: T1, D(3) dopamine receptor (Homo sapiens, UniProt P35462); experiment: Agonist activity at human D3 receptor expressed in CHO cells by [35S]GTPgammaS binding assay; assay type: functional, cell-based
T1 sequence (P35462 whole entry): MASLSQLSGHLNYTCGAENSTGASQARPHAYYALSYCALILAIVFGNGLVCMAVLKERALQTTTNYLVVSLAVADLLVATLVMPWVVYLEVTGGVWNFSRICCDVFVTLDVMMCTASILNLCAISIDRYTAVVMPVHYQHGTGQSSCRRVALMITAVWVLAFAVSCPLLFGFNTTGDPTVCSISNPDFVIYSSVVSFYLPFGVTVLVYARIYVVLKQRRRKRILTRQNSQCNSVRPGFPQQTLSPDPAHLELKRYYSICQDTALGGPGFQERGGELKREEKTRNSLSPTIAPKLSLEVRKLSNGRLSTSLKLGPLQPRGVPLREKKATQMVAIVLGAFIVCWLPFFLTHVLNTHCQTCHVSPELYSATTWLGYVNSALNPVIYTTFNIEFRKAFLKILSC

[3] = target: D(2) dopamine receptor (Homo sapiens) (UniProt P14416); experiment: Agonist activity at human D2 receptor expressed in CHO cells by [35S]GTPgammaS binding assay relative to dopamine; assay type: functional, cell-based
D(2) dopamine receptor (Homo sapiens), sequence (P14416 whole entry): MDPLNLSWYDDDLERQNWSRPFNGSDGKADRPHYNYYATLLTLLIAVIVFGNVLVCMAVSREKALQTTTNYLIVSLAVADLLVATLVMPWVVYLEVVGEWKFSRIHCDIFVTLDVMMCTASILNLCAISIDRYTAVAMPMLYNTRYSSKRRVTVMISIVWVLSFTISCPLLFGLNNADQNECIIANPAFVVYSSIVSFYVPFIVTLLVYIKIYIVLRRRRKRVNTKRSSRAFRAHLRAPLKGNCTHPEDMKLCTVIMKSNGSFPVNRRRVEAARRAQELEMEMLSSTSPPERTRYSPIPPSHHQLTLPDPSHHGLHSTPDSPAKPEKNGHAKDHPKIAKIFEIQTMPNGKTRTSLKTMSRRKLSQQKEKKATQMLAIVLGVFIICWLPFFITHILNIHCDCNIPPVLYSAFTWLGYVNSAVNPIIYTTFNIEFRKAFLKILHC
In short: (§1)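 Stimulation of [35S]GTPγS binding in CHO cells expressing hD2 or hD3 receptors. EC50 is the concentration giving half-maximal stimulation. […] Mean ± SEM of 3−6 experiments, each in triplicate.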

D(3) dopamine receptor [4] = target: T1, D(3) dopamine receptor; experiment: Agonist activity at human D3 receptor expressed in CHO cells by [35S]GTPgammaS binding assay relative to dopamine; assay type: functional, cell-based; in short: as §1
Rattus norvegicus = experiment: Reversal of reserpine-induced hypolocomotion in Sprague-Dawley rat at 10 umol/kg, ip administered 18 hrs post reserpine challenge measured for 6 hrs relative to reserpine-treated control; assay type: functional, organism-based
In short: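 Male and female Sprague−Dawley rats (220−225 g) were given reserpine 5.0 mg/kg sc 18 h beforehand and acclimatized in chambers for 1 h. Drug was given at 10 μmol/kg ip, and horizontal activity was recorded by infrared beam breaks for 6 h in 30 min bins. Three rats per group, compared with saline controls by one-way ANOVA with Dunnett's test.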

[5] = Antioxidant activity assessed as DPPH free radical scavenging activity after 30 mins; assay type: physicochemical; conditions: 0.5 h
PC-12 = experiment: Neuroprotective activity against 6-OHDA-induced death of rat PC12 cells assessed as cell viability pretreated for 24 hrs measured 24 hrs post 6-OHDA challenge by MTT assay relative to 6-OHDA-treated control; assay type: functional, cell-based
In short: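 PC12 cells were pretreated with compound for 24 h; the medium was then replaced and 75 μM 6-OHDA added for a further 24 h. Controls received 0.01% DMSO. Viability was measured by MTT (0.5 mg/mL final, 3−4 h, A570/690 nm). Mean ± SD of at least three experiments, each in four to six replicates.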

[6] = Neuroprotective activity against 6-OHDA-induced death of rat PC12 cells assessed as cell viability pretreated for 24 hrs at 20 uM measured 24 hrs post 6-OHDA challenge by MTT assay relative to 6-OHDA-treated control; assay type: functional; conditions: PC-12, read-out: Activity
[7] = Cytotoxicity against rat PC12 cells at 0.001 to 30 uM by MTT assay relative to control; assay type: cell-based; conditions: pc-12, in the assay text read “0.01 to 30 uM” for “0.001 to 30 uM”
In short: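 PC12 cells were grown in RPMI 1640 with 10% heat-inactivated horse serum and 5% FBS at 37 °C, seeded at 17000 cells/well for 24 h, then exposed to 0.01−30 μM compound. Viability was read by MTT (0.5 mg/mL final, 3−4 h), formazan dissolved in methanol:DMSO, A570 with 690 nm background, relative to untreated controls.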

[8] = target: D(2) dopamine receptor (Homo sapiens) (UniProt P14416); experiment: Antagonist activity against human D2 receptor expressed in CHO cells assessed as inhibition of dopamine-induced [35S]GTPgammaS binding; assay type: functional, cell-based
[9] = target: D(2) dopamine receptor (Homo sapiens) (UniProt P14416); conditions: CHO, 200 nM
[10] = target: D(2) dopamine receptor (Homo sapiens) (UniProt P14416); conditions: CHO, 1 uM

SMILES	Ki (D(3) dopamine receptor [1])	Ki (D(2) dopamine receptor)	Ratio Ki (HEK293)	other results
CCCN(CCN1CCN(c2c(Cl)ccc3[nH]ccc23)CC1)[C@H]1CCc2nc(N)sc2C1	0.87 nM	74.5 nM		EC50 (D(3) dopamine receptor [2]): 3.93 nM; Emax [3]: 87.6%; Emax (D(3) dopamine receptor [4]): 104%
CCCN[C@H]1CCc2nc(N)sc2C1				Activity (Rattus norvegicus): Active
CCCN(CCN1CCN(c2cc(F)c3[nH]ccc3c2)CC1)[C@H]1CCc2nc(N)sc2C1	3.66 nM	156 nM	43	
CCCN(CCN1CCN(Cc2c[nH]c3cccc(Cl)c23)CC1)C1CCc2nc(N)sc2C1 (racemic)	13.8 nM	1160 nM	84	
CCCN(CCN1CCN(c2ccc3cc[nH]c3c2Cl)CC1)[C@H]1CCc2nc(N)sc2C1.O=C(O)C(F)(F)F	1.15 nM	16.4 nM		Activity [5]: Dose-dependent effect; Activity (Rattus norvegicus): Active; EC50 (D(3) dopamine receptor [2]): 1.41 nM; Emax [3]: 101%; Activity (PC-12): Dose-dependent effect; viability at 20 µM [6]: 30%; Activity [7]: Non-toxic; Emax (D(3) dopamine receptor [4]): 113%
CCCN(CCN1CCN(Cc2c[nH]c3cccc(OC)c23)CC1)C1CCc2nc(N)sc2C1 (racemic)	25 nM	1880 nM	75	
CCCN1CCC[C@@H](c2cccc(O)c2)C1				Ke [8]: 372 nM; Ke [9]: 362 nM; Ke [10]: 383 nM; Emax [3]: 19.8%; Emax (D(3) dopamine receptor [4]): 52%
CCCN(CCC)CCc1cccc2c1CC(=O)N2				Activity (Rattus norvegicus): Active

More lines, main results first:

Ki (D(3) dopamine receptor [1])	Ki (D(2) dopamine receptor)	SMILES	Ratio Ki (HEK293)	other results
8.87 nM	992 nM	CCCN(CCN1CCN(Cc2c[nH]c3cccc(F)c23)CC1)C1CCc2nc(N)sc2C1 (racemic)	112	
12.9 nM	376 nM	CCCN(CCN1CCN(Cc2c[nH]c3ccc(Br)cc23)CC1)C1CCc2nc(N)sc2C1 (racemic)	29	
15.9 nM	1640 nM	CCCN(CCN1CCN(Cc2c[nH]c3ccc(OC)cc23)CC1)C1CCc2nc(N)sc2C1 (racemic)	101	
12.1 nM	854 nM	CCCN(CCN1CCN(Cc2c[nH]c3ccc(F)cc23)CC1)C1CCc2nc(N)sc2C1 (racemic)	71	
